# Legend:
# HepG2 [1] = test: Antiproliferative activity against human HepG2 cells after 48 hrs by MTT assay; format: functional, cell-based; conditions: HepG2, 48 h
# MCF7 = test: Antiproliferative activity against human MCF7 cells after 48 hrs by MTT assay; format: functional, cell-based; conditions: MCF7, 48 h
# Outline: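 Cells seeded at 30,000 per well, grown 24 h at 37 °C, 5% CO2, then exposed to 5-fold serial dilutions of compound (dissolved in 1% DMSO) for 48 h under same conditions. MTT added at 5 mg/mL; after lysis, absorbance read at 570 nm 4 h later. IC50 taken from exponential viability-versus-concentration curve relative to untreated controls.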
# HepG2 [2] = test: Potency index, ratio of erlotinib IC50 to compound IC50 for human HepG2 cells; format: functional
SMILES,IC50 (HepG2 [1]) [µM],IC50 (MCF7) [µM],Ratio IC50 (HepG2 [2])
O=C(CN1CCOCC1)Nc1ccc2ncnc(Nc3ccc(OCc4cccc(F)c4)cc3)c2c1,> 100,> 100,
O=C(CN1CCCCC1)Nc1ccc2ncnc(Nc3ccc(Cl)cc3)c2c1,16,> 100,
O=C(CN1CCCC1)Nc1ccc2ncnc(Nc3ccc(Cl)c(C(F)(F)F)c3)c2c1,> 100,> 100,
O=C(CN1CCOCC1)Nc1ccc2ncnc(Nc3cccc(C(F)(F)F)c3)c2c1,> 100,15,
CN1CCN(CC(=O)Nc2ccc3ncnc(Nc4ccc(Cl)cc4)c3c2)CC1,> 100,15,
O=C(CN1CCCC1)Nc1ccc2ncnc(Nc3cccc(Cl)c3)c2c1,> 100,> 100,
O=C(CN1CCOCC1)Nc1ccc2ncnc(Nc3ccc(Cl)c(C(F)(F)F)c3)c2c1,> 100,> 100,
O=C(CN1CCCCC1)Nc1ccc2ncnc(Nc3ccc(Br)cc3)c2c1,> 100,> 100,
O=C(CN1CCCCC1)Nc1ccc2ncnc(Nc3cccc(C(F)(F)F)c3)c2c1,> 100,> 100,
O=C(CN1CCOCC1)Nc1ccc2ncnc(Nc3cccc(Cl)c3)c2c1,> 100,> 100,
CN1CCN(CC(=O)Nc2ccc3ncnc(Nc4ccc(Br)cc4)c3c2)CC1,> 100,> 100,
O=C(CN1CCCCC1)Nc1ccc2ncnc(Nc3cccc(Br)c3)c2c1,16,3,
O=C(CN1CCCC1)Nc1ccc2ncnc(Nc3ccc(Cl)cc3)c2c1,18,16,
O=C(CN1CCCC1)Nc1ccc2ncnc(Nc3ccc(OCc4ccccc4)cc3)c2c1,> 100,> 100,
O=C(CN1CCCCC1)Nc1ccc2ncnc(Nc3ccc(Cl)c(C(F)(F)F)c3)c2c1,> 100,> 100,
CN1CCN(CC(=O)Nc2ccc3ncnc(Nc4cccc(Br)c4)c3c2)CC1,25.3,10,
O=C(CN1CCOCC1)Nc1ccc2ncnc(Nc3ccc(Cl)cc3)c2c1,> 100,> 100,
O=C(CN1CCCC1)Nc1ccc2ncnc(Nc3ccc(OCc4cccc(F)c4)cc3)c2c1,25.1,25,
O=C(CN1CCCCC1)Nc1ccc2ncnc(Nc3cccc(Cl)c3)c2c1,12,> 100,2
CN1CCN(CC(=O)Nc2ccc3ncnc(Nc4ccc(Cl)c(C(F)(F)F)c4)c3c2)CC1,25.3,> 100,
O=C(CN1CCCC1)Nc1ccc2ncnc(Nc3ccc(Br)cc3)c2c1,> 100,> 100,
CN1CCN(CC(=O)Nc2ccc3ncnc(Nc4cccc(Cl)c4)c3c2)CC1,> 100,> 100,
O=C(CN1CCCC1)Nc1ccc2ncnc(Nc3cccc(Br)c3)c2c1,> 100,12,
CN1CCN(CC(=O)Nc2ccc3ncnc(Nc4cccc(C(F)(F)F)c4)c3c2)CC1,> 100,> 100,
O=C(CN1CCCC1)Nc1ccc2ncnc(Nc3cccc(C(F)(F)F)c3)c2c1,25.2,> 100,
O=C(CN1CCOCC1)Nc1ccc2ncnc(Nc3ccc(OCc4ccccc4)cc3)c2c1,> 100,25,
O=C(CN1CCOCC1)Nc1ccc2ncnc(Nc3ccc(Br)cc3)c2c1,> 100,> 100,
O=C(CN1CCOCC1)Nc1ccc2ncnc(Nc3cccc(Br)c3)c2c1,19,15,
